Source: ChEMBL document CHEMBL4811231, “Discovery and structural optimization of 3-O-β-chacotriosyl oleanane-type triterpenoids as potent entry inhibitors of SARS-CoV-2 virus infections” (Eur J Med Chem, 2021)

Legend:
[1] = Cytotoxicity against human 293T/ACE2 cells measured after 48 hrs by MTT assay; type: cell-based; settings: 293t/ace2, 48 h
How it was run: (§1)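 MTT assay on monolayers of 293T-ACE2 or Vero-E6 cells. Cells were rinsed with PBS and exposed to compound for 48 h, then given 0.5 mg/mL MTT for 4 h at 37 °C. Formazan was dissolved in DMSO and absorbance read at 570 nm.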

[2] = Selectivity index, ratio of CC50 for cytotoxicity against human 293T/ACE2 cells to IC50 for SARS-CoV-2 spike glycoprotein S inhibition; type: toxicity, cell-based; settings: read-out: Selectivity Index
Vero E6 [3] = experiment: Antiviral activity against SARS-CoV-2 Wuhan-HU-1 infection on African green monkey Vero E6 cells assessed by viral nucleoprotein expression at 0.55 to 15 uM measured after 48 hrs by DAPI staining based indirect immunoflourescence microscopy relative to control; type: functional, cell-based; settings: Severe acute respiratory syndrome-related coronavirus, dose 0.55-15 µM
[4] = Antiviral activity against SARS-CoV-2 Wuhan-HU-1 preincubated for 1 hr with African green monkey VeroE6 cells assessed as inhibition of viral infection by measuring total RNA after 24 hrs by qPCR analysis; type: functional, cell-based, Vero E6; settings: Severe acute respiratory syndrome-related coronavirus, Wuhan-HU-1, Vero C1008
Vero C1008 = experiment: Cytotoxicity against African Green monkey Vero E6 cells measured after 48 hrs by MTT assay; type: cell-based; settings: chlorocebus sabaeus, vero c1008, 48 h; how it was run: as §1
[5] = Inhibition of SARS-CoV-2 spike glycoprotein S1 binding to human ACE2 receptor in co-transfected human HEK293T cells at 40 uM measured by Co-immunoprecipitation based Western blot assay; type: cell-based, Severe acute respiratory syndrome-related coronavirus
How it was run: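 293T cells were co-transfected with ACE2-Flag and SARS-S plasmids, and total protein was extracted after 48 h. Lysates were immunoprecipitated overnight with protein A Sepharose and anti-Flag antibody (mouse IgG as control). Proteins were run on 10% PAGE and blotted with anti-Flag and anti-SARS-CoV-S antibodies plus an HRP secondary.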

[6] = Binding affinity to SARS-CoV-2 spike glycoprotein S1 measured by Surface plasmon resonance; set-up: species or system Severe acute respiratory syndrome-related coronavirus
How it was run: (§2)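 Compound was immobilised on the chip by photo-crosslinking. Recombinant SARS-CoV-2 S-trimer, S1 or S2 protein was injected at a series of concentrations in PBST (0.1% Tween 20, pH 7.4) at 4 °C. Binding lasted 600 s and dissociation 360 s, at 0.5 µL/s. The chip was regenerated with glycine-HCl pH 2.0.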

[7] = Binding affinity to SARS-CoV-2 spike glycoprotein S2 measured by Surface plasmon resonance; set-up: species or system Severe acute respiratory syndrome-related coronavirus; how it was run: as §2
Vero E6 [8] = experiment: Inhibition of SARS-CoV-2 spike glycoprotein S2 in human HEK293T cells transfected with pAAV-IRES-GFP-SARS-CoV-2 S assessed as inhibition of membrane fusion to african green monkey Vero E6 cells […] pretreated at 2.5 to 20 uM for 30 mins measured after 24 hrs by cell-cell fusion based fluorescence microscopy; settings: Severe acute respiratory syndrome-related coronavirus, dose 2.5-20 µM
How it was run: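 Effector HEK-293T cells were transfected with pAAV-IRES-GFP-SARS-CoV-2 S, or with empty pAAV-IRES-GFP as vehicle. They were pretreated with compound for 30 min and overlaid on Vero-E6 target cells seeded 6 h earlier (20,000/well). After 24 h, three random fields were imaged by fluorescence microscopy.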

Molecule `COc1ccccc1NC(=O)[C@]12CCC(C)(C)C[C@H]1C1=CC[C@@H]3[C@@]4(C)CC[C@H](O[C@@H]5O[C@H](CO)[C@@H](O[C@@H]6O[C@@H](C)[C@H](O)[C@@H](O)[C@H]6O)[C@H](O)[C@H]5O[C@@H]5O[C@@H](C)[C@H](O)[C@@H](O)[C@H]5O)C(C)(C)[C@@H]4CC[C@@]3(C)[C@]1(C)CC2` has a CC50 [1] of 31.2 µM and a selectivity ratio [2] of 5.64.

`C[C@@H]1O[C@@H](O[C@H]2[C@H](O[C@H]3CC[C@]4(C)[C@H]5CC=C6[C@@H]7CC(C)(C)CC[C@]7(C(=O)OCc7ccccc7)CC[C@@]6(C)[C@]5(C)CC[C@H]4C3(C)C)O[C@H](CO)[C@@H](O[C@@H]3O[C@@H](C)[C@H](O)[C@@H](O)[C@H]3O)[C@@H]2O)[C@H](O)[C@H](O)[C@H]1O` gave a CC50 [1] of 21.6 µM and a selectivity ratio [2] of 1.29.

`C[C@@H]1O[C@@H](O[C@H]2[C@H](O[C@H]3CC[C@]4(C)[C@H]5CC=C6[C@@H]7CC(C)(C)CC[C@]7(C(=O)Nc7ccccc7)CC[C@@]6(C)[C@]5(C)CC[C@H]4C3(C)C)O[C@H](CO)[C@@H](O[C@@H]3O[C@@H](C)[C@H](O)[C@@H](O)[C@H]3O)[C@@H]2O)[C@H](O)[C@H](O)[C@H]1O` showed a CC50 [1] of 33.5 µM and a selectivity ratio [2] of 1.85.

Molecule `C[C@@H]1O[C@@H](O[C@H]2[C@H](O[C@H]3CC[C@]4(C)[C@H]5CC=C6[C@@H]7CC(C)(C)CC[C@]7(C(=O)NCc7cccs7)CC[C@@]6(C)[C@]5(C)CC[C@H]4C3(C)C)O[C@H](CO)[C@@H](O[C@@H]3O[C@@H](C)[C@H](O)[C@@H](O)[C@H]3O)[C@@H]2O)[C@H](O)[C@H](O)[C@H]1O` has a CC50 [1] of 34.9 µM and a selectivity ratio [2] of 5.92.

For `COc1ccc(NC(=O)[C@]23CCC(C)(C)C[C@H]2C2=CC[C@@H]4[C@@]5(C)CC[C@H](O[C@@H]6O[C@H](CO)[C@@H](O[C@@H]7O[C@@H](C)[C@H](O)[C@@H](O)[C@H]7O)[C@H](O)[C@H]6O[C@@H]6O[C@@H](C)[C@H](O)[C@@H](O)[C@H]6O)C(C)(C)[C@@H]5CC[C@@]4(C)[C@]2(C)CC3)cc1`, the CC50 [1] was > 100 µM and the selectivity ratio [2] was > 10.

For `O=C(/C=C/c1ccc(O)c2oc(-c3ccc(O)c(O)c3)cc12)O[C@H](Cc1ccc(O)c(O)c1)C(=O)O`, the CC50 [1] was > 100 µM and the selectivity ratio [2] was > 26.

`C[C@@H]1O[C@@H](O[C@H]2[C@H](O[C@H]3CC[C@]4(C)[C@H]5CC=C6[C@@H]7CC(C)(C)CC[C@]7(C(=O)Nc7ccccc7Cl)CC[C@@]6(C)[C@]5(C)CC[C@H]4C3(C)C)O[C@H](CO)[C@@H](O[C@@H]3O[C@@H](C)[C@H](O)[C@@H](O)[C@H]3O)[C@@H]2O)[C@H](O)[C@H](O)[C@H]1O` gave a CC50 [1] of 31.7 µM and a selectivity ratio [2] of 5.06.

`C[C@@H]1O[C@@H](O[C@H]2[C@H](O[C@H]3CC[C@]4(C)[C@H]5CC=C6[C@@H]7CC(C)(C)CC[C@]7(C(=O)N(C)Cc7ccccc7)CC[C@@]6(C)[C@]5(C)CC[C@H]4C3(C)C)O[C@H](CO)[C@@H](O[C@@H]3O[C@@H](C)[C@H](O)[C@@H](O)[C@H]3O)[C@@H]2O)[C@H](O)[C@H](O)[C@H]1O` showed a CC50 [1] of 37.6 µM and a selectivity ratio [2] of 4.84.

For `C[C@@H]1O[C@@H](O[C@H]2[C@H](O[C@H]3CC[C@]4(C)[C@H]5CC=C6[C@@H]7CC(C)(C)CC[C@]7(C(=O)NCc7ccccc7)CC[C@@]6(C)[C@]5(C)CC[C@H]4C3(C)C)O[C@H](CO)[C@@H](O[C@@H]3O[C@@H](C)[C@H](O)[C@@H](O)[C@H]3O)[C@@H]2O)[C@H](O)[C@H](O)[C@H]1O`, the CC50 [1] was > 100 µM, the selectivity ratio [2] was > 22.9 and the inhibition (Vero E6 [3]) was “Dose-Dependent Effect”. The IC50 [4] was 0.97 µM, the Activity (Vero C1008) was “Non-Toxic” and the Kd [5] was “Active”. For the same molecule, the Kd [6] was 3690 µM, the Kd [7] was 2.16 µM and the inhibition (Vero E6 [8]) was “Dose-Dependent Effect”.

`COc1ccccc1CNC(=O)[C@]12CCC(C)(C)C[C@H]1C1=CC[C@@H]3[C@@]4(C)CC[C@H](O[C@@H]5O[C@H](CO)[C@@H](O[C@@H]6O[C@@H](C)[C@H](O)[C@@H](O)[C@H]6O)[C@H](O)[C@H]5O[C@@H]5O[C@@H](C)[C@H](O)[C@@H](O)[C@H]5O)C(C)(C)[C@@H]4CC[C@@]3(C)[C@]1(C)CC2` showed a CC50 [1] of 33.4 µM and a selectivity ratio [2] of 2.

For `C[C@@H]1O[C@@H](O[C@H]2[C@H](O[C@H]3CC[C@]4(C)[C@H]5CC=C6[C@@H]7CC(C)(C)CC[C@]7(C(=O)NCc7ccccc7F)CC[C@@]6(C)[C@]5(C)CC[C@H]4C3(C)C)O[C@H](CO)[C@@H](O[C@@H]3O[C@@H](C)[C@H](O)[C@@H](O)[C@H]3O)[C@@H]2O)[C@H](O)[C@H](O)[C@H]1O`, the CC50 [1] was > 100 µM and the selectivity ratio [2] was > 17.6.

With `COc1cccc(NC(=O)[C@]23CCC(C)(C)C[C@H]2C2=CC[C@@H]4[C@@]5(C)CC[C@H](O[C@@H]6O[C@H](CO)[C@@H](O[C@@H]7O[C@@H](C)[C@H](O)[C@@H](O)[C@H]7O)[C@H](O)[C@H]6O[C@@H]6O[C@@H](C)[C@H](O)[C@@H](O)[C@H]6O)C(C)(C)[C@@H]5CC[C@@]4(C)[C@]2(C)CC3)c1` the CC50 [1] was > 100 µM and the selectivity ratio [2] was > 12.

In the case of `C[C@@H]1O[C@@H](O[C@H]2[C@H](O[C@H]3CC[C@]4(C)[C@H]5CC=C6[C@@H]7CC(C)(C)CC[C@]7(C(=O)NCCc7ccccc7)CC[C@@]6(C)[C@]5(C)CC[C@H]4C3(C)C)O[C@H](CO)[C@@H](O[C@@H]3O[C@@H](C)[C@H](O)[C@@H](O)[C@H]3O)[C@@H]2O)[C@H](O)[C@H](O)[C@H]1O`, the CC50 [1] is reported as > 100 µM and the selectivity ratio [2] is reported as > 13.6.

With `C[C@@H]1O[C@@H](O[C@H]2[C@H](O[C@H]3CC[C@]4(C)[C@H]5CC=C6[C@@H]7CC(C)(C)CC[C@]7(C(=O)NCCCc7ccccc7)CC[C@@]6(C)[C@]5(C)CC[C@H]4C3(C)C)O[C@H](CO)[C@@H](O[C@@H]3O[C@@H](C)[C@H](O)[C@@H](O)[C@H]3O)[C@@H]2O)[C@H](O)[C@H](O)[C@H]1O` the CC50 [1] was > 100 µM and the selectivity ratio [2] was > 7.66.

For `C[C@@H]1O[C@@H](O[C@H]2[C@H](O[C@H]3CC[C@]4(C)[C@H]5CC=C6[C@@H]7CC(C)(C)CC[C@]7(C(=O)NCc7ccccc7Cl)CC[C@@]6(C)[C@]5(C)CC[C@H]4C3(C)C)O[C@H](CO)[C@@H](O[C@@H]3O[C@@H](C)[C@H](O)[C@@H](O)[C@H]3O)[C@@H]2O)[C@H](O)[C@H](O)[C@H]1O`, the CC50 [1] was > 100 µM and the selectivity ratio [2] was > 15.8.

For `C[C@@H]1O[C@@H](O[C@H]2[C@H](O[C@H]3CC[C@]4(C)[C@H]5CC=C6[C@@H]7CC(C)(C)CC[C@]7(C(=O)NCc7ccccc7Br)CC[C@@]6(C)[C@]5(C)CC[C@H]4C3(C)C)O[C@H](CO)[C@@H](O[C@@H]3O[C@@H](C)[C@H](O)[C@@H](O)[C@H]3O)[C@@H]2O)[C@H](O)[C@H](O)[C@H]1O`, the CC50 [1] was > 100 µM and the selectivity ratio [2] was > 8.51.
